64 compounds from PubChem BioAssay AID504775 (Broad Institute, 2011) can be followed below.

The campaign covered roughly 320,000 compounds. About 310 (0.097%) were called active.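 How the source made its calls: active means mean replicate activation of at least 60% and every replicate at or above 60%; inconclusive means mean or all-replicate condition met, but not both; inactive means mean below 60% and not all replicates reaching 60%.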 The entries come from a sample that favours actives as a whole.

This test in a line: activators of SR-BI mediated DiI-HDL uptake, primary screen, ldlA[mSR-BI] CHO cells, DiI fluorescence (AID 504775).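 Further: 0% = median plate neutral-control signal and 100% = twice that signal.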 Particulars: 3 h, at 12.5 µM, active compounds read high, 100 = double the neutral-control signal. An outline of the steps:
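material = CHO ldlA[mSR-BI] cells | medium = Ham's F12 with 0.5% BSA, HEPES 25 mM, pH 7.4 | reagent = fluorescent DiI-HDL, 10 µg/mL final | compound dosing = single-point compound dose | incubation = 3 h, 37 °C | measured by = bottom-read fluorescence, 550/595 nm | measure = HDL uptake via cellular fluorescence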
On to `N#CC1=C(N)Oc2cc(N)ccc2C1c1ccccc1` (centres undefined), for which the activation was 23.9% (inactive).

On to `CCCCN1CC(COCc2ccccc2)OCCS1(=O)=O` (centres undefined), for which the activation was 17.3% (inactive).

As to `O=C(NN=CC=Cc1ccccc1)C(O)C(O)C(=O)NN=CC=Cc1ccccc1` (centres undefined), the activation is -3.92% (inactive).

`Cc1ccccc1N1CCN(C(=O)c2cccnc2)CC1`: the activation was 2.45% (inactive).

On to `COC1=CC(=O)OC(c2ccc(OC)cc2)C1` (centres undefined), for which the activation was 14.1% (inactive).

`O=C1NC(=O)C(CCc2ccccc2)(c2ccccc2)N1` (centres undefined): the activation is 20.8% (inactive).

Take `NC(=O)c1ncn([C@@H]2O[C@H](CN=C3NS(=O)(=O)c4ccccc43)[C@@H](O)[C@H]2O)n1`: the activation is 74.1% (active).

Turning to `O=C1C(Cl)=C(Oc2ccccc2)C(=O)c2ccccc21`, the activation was -13.1% (inactive).

Turning to `CC(C)c1ccc(C=NNc2ccc([N+](=O)[O-])cn2)cc1`, the activation was 2.92% (inactive).

Take `CCOC(=O)C(Cc1ccc(N)cc1)N1C(=O)c2ccccc2C1=O` (centres undefined): the activation is -16% (inactive).

Turning to `Cc1nn(-c2ncccn2)c2c1C(=O)CC(C)(C)C2Br` (centres undefined), the activation is -6.98% (inactive).

Consider `COc1ccc(S(=O)(=O)N2C[C@H]3CON(C)[C@H]3C[C@H]2c2cccc(Br)c2)cc1`, for which the activation is 7.88% (inactive).

Take `FC(F)(F)c1ccc(-c2cccc3c2C2CC3CCN2Cc2ccccc2)cc1` (centres undefined): the activation is 20.1% (inactive).

Regarding `Cc1cc(OCCCC(=O)Nc2cc(S(=O)(=O)N3CCOCC3)ccc2N2CCOCC2)ccc1Cl`, the activation was -17.2% (inactive).

With `COc1cc(O)c2c(=O)c3c(O)c(O)ccc3oc2c1OC`, the activation was -10.1% (inactive).

With `O=C(CC(=O)c1cccnc1)c1ccccc1`, the activation is -1.21% (inactive).

As for `O=C(C[C@H]1C[C@H](C(=O)N2CCOCC2)[C@@]2(CCC3CCCC3)c3[nH]c4ccc(Cl)cc4c3CCN2C1=O)NCc1ccco1`, the activation was 82.2% (active).

As for `O=C(CSC(=S)N1CCOCC1)c1ccccc1`, the activation is -13.4% (inactive).

Take `COC1=CC(=O)OC(C)(c2ccccc2)C1` (centres undefined): the activation is -8.07% (inactive).

Regarding `N#CCc1c[nH]c2ccc([N+](=O)[O-])cc12`, the activation was 13.4% (inactive).

In the case of `CCN(CC)CCCC(C)n1c2nc(=O)[nH]c(=O)c-2nc2cc(Cl)ccc21` (centres undefined), the activation is -9.91% (inactive).

As to `CCN(CC)S(=O)(=O)c1cccc(NC(=O)c2ccc(S(=O)(=O)N3CCCC3)cc2)c1`, the activation was -41.2% (inactive).

Regarding `O=C(CC1Sc2ccccc2NC1=O)NNc1ccc(Cl)c(Cl)c1` (centres undefined), the activation was -45.6% (inactive).

Regarding `COc1cc(NC(=S)NCc2ccc(S(N)(=O)=O)cc2)cc(OC)c1`, the activation was 1.73% (inactive).

As to `O=C(NC(=O)N1CCOCC1)c1ccccc1`, the activation was 67.4% (active).

With `Cc1ccc(Cn2c(C)c3cnn(CC(=O)NCCN4CCOCC4)c(=O)c3c2C)cc1`, the activation was -22.1% (inactive).

With `COc1ccc(C2NCCCC2c2ccccc2)cc1` (centres undefined), the activation was -26.9% (inactive).

For the compound `Cc1ccc(C(=O)O)c(NC=O)c1OCc1ccccc1`, the activation is 19.3% (inactive).

`COc1ccccc1N(CC(=O)Nc1c(C)n(C)n(-c2ccccc2)c1=O)S(=O)(=O)c1ccccc1`: the activation was 12% (inactive).

With `COC(=O)CC(CC(=O)OC)n1cccc1`, the activation was 7.62% (inactive).

For the compound `CCN1C[C@@H]2[C@@H]3C(=O)N(C)C(=O)[C@@H]3[C@](C)(C1=O)N2C(=O)c1ccccc1`, the activation was -27.8% (inactive).

For the compound `COc1ccc(C(C(=O)NC2CCCCC2)N(C(=O)CCl)c2ccccc2Cl)cc1` (centres undefined), the activation is 88.3% (active).

With `CN(O)C(=S)c1ccccc1`, the activation was 24.5% (inactive).

As for `O=C1CC(c2ccccc2)C(c2ccccc2)=NN1` (centres undefined), the activation was 1.49% (inactive).

As to `O=[N+]([O-])c1ccc(COc2ccccc2CN2CCOCC2)cc1`, the activation was 19.3% (inactive).

Turning to `COc1ccc(CC(=O)NC(C)c2ccc(Cl)c(Cl)c2)cc1S(=O)(=O)N1CCOCC1` (centres undefined), the activation is -4.63% (inactive).

In the case of `Oc1[nH]c2ccccc2c1N=Nc1c(F)c(F)c(F)c(F)c1F`, the activation is -15.7% (inactive).

As for `CC(=O)CSc1nc(CCc2ccccc2)c(C#N)c(=O)[nH]1`, the activation is 11% (inactive).

With `COC(=O)c1ccc(CNC(=O)Cn2cc(C)c(=O)[nH]c2=O)cc1`, the activation is -1.85% (inactive).

In the case of `CCc1c(Nc2ccccc2Cl)nc(N)[nH]c1=O`, the activation was 15.3% (inactive).

As for `COc1ccc(CNC(=O)C[C@H]2C[C@H](C(=O)N3CCOCC3)[C@@]3(CCC4CCCC4)c4[nH]c5ccc(Cl)cc5c4CCN3C2=O)cc1OC`, the activation was -30.3% (inactive).

`COc1ccc2sc(-c3ccccc3OC)c(-c3ccc(OCCN4CCCC4)cc3)c2c1`: the activation is 88% (active).

Regarding `CN(Cc1ccccc1)C(=O)c1ccc(NC2=NC3CS(=O)(=O)CC3S2)cc1` (centres undefined), the activation is -2.73% (inactive).

With `CCCCNCCS(=O)(=O)NCc1ccccc1`, the activation was 2.76% (inactive).

For the compound `O=C(Cc1ccccc1)NNS(=O)(=O)c1ccc([N+](=O)[O-])cc1`, the activation is -11.7% (inactive).

Consider `COc1ccc(C2C(C(C)=O)=C(O)C(=O)N2Cc2cccnc2)cc1` (centres undefined), for which the activation is 30% (inactive).

Regarding `CN(CCc1ccccc1)C(=O)c1cccc(NC(=O)Cc2cccc(NC(=O)C3CCCN(C(=O)CCc4ccccc4)C3)c2)c1` (centres undefined), the activation is -78.5% (inactive).

Regarding `CCOC(=O)c1ccccc1NC(=O)CSc1nc2c(sc(=S)n2CC)c(=O)[nH]1`, the activation is 15.7% (inactive).

As for `CC(NC(=O)c1ccccc1)C(=O)Nc1ccccc1` (centres undefined), the activation is -16.6% (inactive).

As to `CC(=O)OCC(=O)C1(O)CCC2C3CC(C)C4=CC(=O)CCC4(C)C3C(O)CC21C` (centres undefined), the activation was -0.166% (inactive).

With `Cc1ccc(S(=O)(=O)CCC(=O)OCC(=O)N(C)Cc2ccccc2)cc1`, the activation was 31.8% (inactive).

For the compound `NN=C(NN=Cc1ccccc1)c1ccccc1`, the activation was 1.04% (inactive).

Regarding `CC(C)Cc1nnc(N)s1`, the activation was 10.1% (inactive).

On to `Cc1sc(NC(=O)C2=COCCO2)c(C#N)c1C`, for which the activation is 172% (active).

Consider `O=[N+]([O-])c1ccc(NS(=O)(=O)c2ccccc2)c(Cl)c1`, for which the activation is 84.4% (active).

Take `Cc1nc(N)sc1-c1ccccc1`: the activation was -11.1% (inactive).

For the compound `COC(=O)Cc1c(-c2[nH]c3ccccc3c2CC(=O)OC)[nH]c2ccccc12`, the activation is -37.9% (inactive).

Turning to `COc1ccc(Br)cc1/C=N/Nc1ccc(S(=O)(=O)Nc2ccccc2C(=O)O)cc1[N+](=O)[O-]`, the activation is 16.3% (inactive).

`CCCOc1ccccc1C(=O)NCCCC(=O)O`: the activation was 21.5% (inactive).

As to `O=C(Nc1c(Br)cc2c(c1Br)Cc1cc([N+](=O)[O-])ccc1-2)C(Cl)Cl`, the activation is -60.9% (inactive).

For `COc1ccc(/C=C/C(=O)OCC(=O)N2CCN(S(=O)(=O)c3ccc(C)cc3C)CC2)cc1OC`, the activation was -71.9% (inactive).

Regarding `COc1cc(S(=O)(=O)N2CCN(C(=O)C3CC3)CC2)ccc1NC(C)=O`, the activation is 60.7% (active).

As to `COc1ccc(CC(=O)N[C@@H]2c3cc(OC)c(OC)cc3C[C@H]2OCc2ccccc2)cc1`, the activation was -26.8% (inactive).

Consider `O=C(NN=Cc1ccccc1)c1ccccc1`, for which the activation was 4.39% (inactive).
